Consider 56 compounds from ChEMBL document CHEMBL2034978, “Synthesis and evaluation of curcumin-related compounds for anticancer activity” (Eur J Med Chem, 2012).

SMILES strings stand for the structures. Where only a bound is given, the exact number is not on record here.

Format in all cases: functional, cell-based
One assay concerns PC-3. In words: Cytotoxicity against human PC3 cells after 72 hrs by MTT assay. Conditions: PC-3, 72 h. In outline:
(§1)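 Seeded at 0.2 × 10⁵ cells/ml, grown 24 h, then exposed 72 h to a range of concentrations (upper limit 30). MTT read-out: formazan dissolved in DMSO, absorbance at 540 nm, growth expressed as percent of DMSO-treated cells.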
(Formazan colour is commonly taken as a measure of viable cells.)

The next assay concerns PANC-1. Briefly: Cytotoxicity against human PANC1 cells after 72 hrs by MTT assay. The following applies: PANC-1, 72 h. A digest of the protocol: as §1
The next assay relates to HT-29. Briefly: Cytotoxicity against human HT-29 cells after 72 hrs by MTT assay. Conditions: HT-29, 72 h. In outline: as §1

Usually IC50 stands for the concentration needed to halve the response being measured. Higher therefore signals lower potency. `O=C1/C(=C/c2ccsc2)COC/C1=C\c1ccsc1`: the half-inhibitory concentration (IC50) in the assay on PC-3 was 6.59 µM; in the assay with PANC-1 it was 10.8 µM; with HT-29, 8.94 µM.
In the case of `COc1ccc(/C=C2\CCC/C(=C\c3ccc(OC)c(OC)c3OC)C2=O)c(OC)c1OC`, the IC50 with PC-3 was determined as 8.22 µM; with PANC-1, 11.6 µM; with HT-29, 7.14 µM.
As for `O=C1/C(=C/c2ccc(Cl)cc2)CNC/C1=C\c1ccc(Cl)cc1`, the IC50 came out at 3.63 µM in the assay with PC-3, 3.73 µM in the assay with PANC-1 and 6.33 µM in the assay on HT-29.
For `COc1ccc(C=C2CSCC(=Cc3ccc(OC)c(OC)c3OC)C2=O)c(OC)c1OC`, in that order: 3.78 µM, 4.71 µM and 2.89 µM.
On the same counts, the results for `COc1ccc(/C=C2\COC/C(=C\c3ccc(OC)cc3)C2=O)cc1` are 6.12 µM, 7.63 µM and 6.05 µM.
For `O=C1/C(=C/c2ccncc2)CCC/C1=C\c1ccncc1`, in that order: 2.12 µM, 2.18 µM and 2.35 µM.
`O=C(/C=C/c1ccc(Cl)cc1)/C=C/c1ccc(Cl)cc1`: the IC50 was 16.7 µM in the assay on PC-3, 14.1 µM with PANC-1 and 10.9 µM in the assay with HT-29.
For `COc1ccc(/C=C2\COC/C(=C\c3ccc(OC)c(OC)c3OC)C2=O)c(OC)c1OC`, the figures for the IC50 in the assay on PC-3, in the assay on PANC-1 and in the assay on HT-29 were 2.74 µM, 2.67 µM and 2.45 µM, respectively.
Take `O=C1/C(=C/c2ccc(O)cc2)CCC/C1=C\c1ccc(O)cc1`: the IC50 in the assay with PC-3 came to 13.2 µM; with PANC-1, 13.2 µM; with HT-29, 11.7 µM.
On to `COc1cc(/C=C/C(=O)/C=C/c2cc(OC)c(OC)c(OC)c2)cc(OC)c1OC`, for which the IC50 was 4.63 µM in the assay with PC-3, 3.38 µM in the assay on PANC-1 and 1.68 µM in the assay with HT-29.
In the case of `COc1cc(/C=C/C(=O)/C=C/c2ccc(O)c(OC)c2)ccc1O`, the IC50 came out at 4.2 µM with PC-3, 4.62 µM in the assay on PANC-1 and 2.94 µM in the assay with HT-29.
For `COc1cc(/C=C2\CCC/C(=C\c3ccc(O)c(OC)c3)C2=O)ccc1O` [CYCLOVALONE], in that order: 5.89 µM, 4.43 µM and 3.73 µM.
In the case of `O=C1/C(=C/c2cccnc2)CC/C1=C\c1cccnc1`, the values for the IC50 in the assay with PC-3, in the assay on PANC-1 and with HT-29 were 6.97 µM, 6.22 µM and 5.54 µM, respectively.
On the same counts, the results for `O=C1/C(=C/c2ccc(O)cc2)COC/C1=C\c1ccc(O)cc1` are 7.28 µM, 11.1 µM and 3.86 µM.
On the same counts, the results for `COc1cc(C=C2CSCC(=Cc3cc(OC)c(O)c(OC)c3)C2=O)cc(OC)c1O` are 1.13 µM, 2.2 µM and 1.73 µM.
On the same counts, the results for `COc1cc(/C=C/C(=O)/C=C/c2cc(OC)c(O)c(OC)c2)cc(OC)c1O` are 3.41 µM, 2.23 µM and 2.24 µM.
For `O=C1/C(=C/c2ccsc2)CCC/C1=C\c1ccsc1`, the values for the IC50 with PC-3, in the assay on PANC-1 and with HT-29 were 14.6 µM, 17.4 µM and 17.3 µM, respectively.
On the same counts, the results for `COc1ccc(/C=C/C(=O)/C=C/c2ccc(OC)cc2)cc1` are 11.2 µM, 14 µM and 11.3 µM.
Turning to `COc1ccc(/C=C2\CCC/C(=C\c3ccc(OC)cc3)C2=O)cc1`, the values for the IC50 in the assay with PC-3, in the assay on PANC-1 and in the assay with HT-29 were 12.3 µM, 15.9 µM and 13.7 µM, respectively.
Consider `COc1ccc(/C=C2\CC/C(=C\c3ccc(OC)cc3)C2=O)cc1`, for which the figures for the IC50 in the assay with PC-3, with PANC-1 and with HT-29 were 25.8 µM, more than 30 µM and 23 µM, respectively.
For `COc1cc(/C=C2\CC/C(=C\c3cc(OC)c(O)c(OC)c3)C2=O)cc(OC)c1O`, in that order: 9.98 µM, 9.63 µM and 7.8 µM.
For `O=C1/C(=C/c2ccccn2)CCC/C1=C\c1ccccn1`, in that order: 1.28 µM, 1.3 µM and 1.43 µM.
With `COc1cc(/C=C2\CCC/C(=C\c3cc(OC)c(O)c(OC)c3)C2=O)cc(OC)c1O`, the results for the concentration for half-maximal inhibition (IC50) in the assay with PC-3, in the assay with PANC-1 and in the assay with HT-29 were 4.14 µM, 2.63 µM and 2.7 µM, respectively.
On the same counts, the results for `COc1ccc(/C=C/C(=O)/C=C/c2ccc(OC)c(OC)c2)cc1OC` are 2.98 µM, 3.39 µM and 2.17 µM.
On the same counts, the results for `O=C1/C(=C/c2ccsc2)CC/C1=C\c1ccsc1` are 23 µM, 27.9 µM and 19.7 µM.
On the same counts, the results for `COc1ccc(/C=C/C(=O)/C=C/c2ccc(OC)c(OC)c2OC)c(OC)c1OC` are 5.93 µM, 9.22 µM and 5.09 µM.
Take `COc1ccc(/C=C2\CCC/C(=C\c3ccc(OC)c(OC)c3)C2=O)cc1OC`: the results for the half-maximal inhibitory concentration (IC50) in the assay with PC-3, in the assay on PANC-1 and in the assay on HT-29 were 5.2 µM, 4.46 µM and 4 µM, respectively.
For `O=C1/C(=C/c2ccncc2)COC/C1=C\c1ccncc1`, in that order: 1.83 µM, 2.96 µM and 4.17 µM.
For `O=C1/C(=C/c2ccncc2)CC/C1=C\c1ccncc1`, in that order: 5.58 µM, 7.88 µM and 7.58 µM.
For the compound `O=C(/C=C/c1ccc(O)cc1)/C=C/c1ccc(O)cc1`, the concentration for half-maximal inhibition (IC50) came to 9.68 µM with PC-3, 13.6 µM in the assay with PANC-1 and 9.38 µM in the assay with HT-29.
On the same counts, the results for `COc1cc(/C=C2\COC/C(=C\c3cc(OC)c(O)c(OC)c3)C2=O)cc(OC)c1O` are 0.91 µM, 1.72 µM and 1.44 µM.
Take `COc1cc(/C=C2\CC/C(=C\c3ccc(O)c(OC)c3)C2=O)ccc1O`: the IC50 stood at 15.5 µM with PC-3, 15.5 µM in the assay on PANC-1 and 9.7 µM in the assay with HT-29.
Regarding `O=C1/C(=C/c2cccnc2)COC/C1=C\c1cccnc1`, the results for the IC50 in the assay with PC-3, in the assay on PANC-1 and with HT-29 were 2.21 µM, 0.98 µM and 1.81 µM, respectively.
For `COc1cc(/C=C2\CCC/C(=C\c3cc(OC)c(OC)c(OC)c3)C2=O)cc(OC)c1OC`, in that order: 6.17 µM, 9.66 µM and 4.23 µM.
For `O=C1/C(=C/c2ccc(O)cc2)CC/C1=C\c1ccc(O)cc1`, in that order: 22.9 µM, more than 30 µM and 21.4 µM.
On the same counts, the results for `O=C1/C(=C/c2ccccn2)COC/C1=C\c1ccccn1` are 1.88 µM, 3.24 µM and 3.28 µM.
Consider `O=C1/C(=C/c2ccc(Br)cc2)CC/C1=C\c1ccc(Br)cc1`, for which the results for the IC50 in the assay on PC-3, in the assay with PANC-1 and in the assay on HT-29 were more than 30 µM, 25.3 µM and 19.9 µM, respectively.
For `O=C1/C(=C/c2ccc(Br)cc2)CCC/C1=C\c1ccc(Br)cc1`, in that order: 13.6 µM, 12.2 µM and 9.19 µM.
On the same counts, the results for `COc1ccc(/C=C2\CC/C(=C\c3ccc(OC)c(OC)c3OC)C2=O)c(OC)c1OC` are 18.7 µM, 22.7 µM and 19.8 µM.
Take `O=C1/C(=C/c2ccc(F)cc2)CC/C1=C\c1ccc(F)cc1`: the results for the IC50 with PC-3, in the assay with PANC-1 and in the assay with HT-29 were 19 µM, 19.7 µM and 14.4 µM, respectively.
As to `O=C1C(=Cc2ccc(O)cc2)CSCC1=Cc1ccc(O)cc1`, the IC50 came out at 8.23 µM with PC-3, 12 µM in the assay with PANC-1 and 4.27 µM in the assay on HT-29.
For `O=C1/C(=C/c2ccc(Cl)cc2)CCC/C1=C\c1ccc(Cl)cc1`, in that order: 11.3 µM, 11.8 µM and 7.75 µM.
For `O=C1/C(=C/c2ccc(Br)cc2)CNC/C1=C\c1ccc(Br)cc1`, the IC50 with PC-3 was determined as 1.95 µM; in the assay on PANC-1, 2.06 µM; with HT-29, 4.13 µM.
For `O=C1/C(=C/c2ccccn2)CC/C1=C\c1ccccn1`, in that order: 2.94 µM, 5.19 µM and 5.36 µM.
Take `O=C(/C=C/c1ccc(F)cc1)/C=C/c1ccc(F)cc1`: the 50% inhibitory concentration (IC50) in the assay on PANC-1 was found to be 12.5 µM; with HT-29 it was 9.35 µM.
As for `COc1ccc(C=C2CSCC(=Cc3ccc(OC)cc3)C2=O)cc1`, the IC50 was found to be 8.46 µM with PC-3, 10.9 µM with PANC-1 and 7.93 µM in the assay on HT-29.
On the same counts, the results for `O=C1/C(=C/c2cccnc2)CCC/C1=C\c1cccnc1` are 2.16 µM, 2.5 µM and 1.99 µM.
For `O=C1/C(=C/c2ccsc2)CSC/C1=C\c1ccsc1`, in that order: 4.13 µM, 7.49 µM and 6.75 µM.
As for `O=C(/C=C/c1ccc(O)c(O)c1)/C=C/c1ccc(O)c(O)c1`, the IC50 was found to be 8.99 µM with PC-3, 13.4 µM with PANC-1 and 9.02 µM in the assay with HT-29.
For `O=C1/C(=C/c2ccc(F)cc2)CCC/C1=C\c1ccc(F)cc1`, in that order: 11.9 µM, 10.4 µM and 7.56 µM.
For `O=C1/C(=C/c2ccncc2)CSC/C1=C\c1ccncc1`, in that order: 0.7 µM, 1.14 µM and 1.29 µM.
For `O=C1/C(=C/c2ccc(Cl)cc2)CC/C1=C\c1ccc(Cl)cc1`, in that order: 25 µM, 23.2 µM and 15.9 µM.
Turning to `COc1cc(/C=C2\CC/C(=C\c3cc(OC)c(OC)c(OC)c3)C2=O)cc(OC)c1OC`, the IC50 in the assay with PC-3 was determined as 16.4 µM; in the assay with PANC-1, 18.8 µM; with HT-29 it was 12.7 µM.
For `O=C(/C=C/c1ccc(Br)cc1)/C=C/c1ccc(Br)cc1`, in that order: 23.1 µM, 20.8 µM and 14 µM.
For `O=C1/C(=C/c2ccc(F)cc2)CNC/C1=C\c1ccc(F)cc1`, in that order: 2.87 µM, 3.15 µM and 3.26 µM.
For `COc1ccc(/C=C2\CC/C(=C\c3ccc(OC)c(OC)c3)C2=O)cc1OC`, in that order: 9.3 µM, 13.7 µM and 13.5 µM.
